pA2 and Agonist activity data for 9 molecules are collected here from ChEMBL document CHEMBL1128192, “Differences in backbone structure between angiotensin II agonists and type I antagonists” (J Med Chem, 1995).

Structures are written as SMILES. Where a SMILES comes first, the peptide text is derived from it. [ ]: non-standard residue; d: D form. Nva(5-OH) = N[C@@H](CCCO)C(=O)O; Aib = CC(C)(N)C(=O)O; Sar = CNCC(=O)O

In assay [1] the target is T1, Angiotensin II receptor (AT-1) type-1 (Rattus norvegicus, UniProt P29089+P25095).
T1 sequence (P29089 whole entry): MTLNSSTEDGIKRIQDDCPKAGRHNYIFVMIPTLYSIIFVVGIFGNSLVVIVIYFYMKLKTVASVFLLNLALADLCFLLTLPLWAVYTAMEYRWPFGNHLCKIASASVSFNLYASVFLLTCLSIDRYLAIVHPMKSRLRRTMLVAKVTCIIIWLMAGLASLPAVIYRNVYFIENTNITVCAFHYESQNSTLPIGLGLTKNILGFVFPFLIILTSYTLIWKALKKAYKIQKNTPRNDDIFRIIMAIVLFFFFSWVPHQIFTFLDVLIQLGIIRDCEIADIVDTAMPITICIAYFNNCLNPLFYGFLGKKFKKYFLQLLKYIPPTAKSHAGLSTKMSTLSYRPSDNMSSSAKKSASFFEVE
T1 sequence (P25095 whole entry): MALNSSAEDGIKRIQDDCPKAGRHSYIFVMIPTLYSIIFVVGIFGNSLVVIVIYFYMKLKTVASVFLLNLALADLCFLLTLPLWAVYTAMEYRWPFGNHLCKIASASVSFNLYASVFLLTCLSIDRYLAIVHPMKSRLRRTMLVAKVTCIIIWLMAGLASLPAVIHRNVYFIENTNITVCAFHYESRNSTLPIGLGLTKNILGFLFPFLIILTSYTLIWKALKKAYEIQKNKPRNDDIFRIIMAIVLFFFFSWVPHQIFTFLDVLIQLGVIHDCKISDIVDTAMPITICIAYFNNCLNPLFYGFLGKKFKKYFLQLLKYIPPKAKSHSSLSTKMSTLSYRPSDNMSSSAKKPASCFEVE
In words: Antagonist activity against Angiotensin II receptor type 1 as pA2. Format: functional. The method in brief: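 Isolated uterus from diethylstilbestrol-primed (25 μg im, 24 h) female virgin Sprague–Dawley rats, in DeJalons solution. An ANGII noncumulative dose-response curve was first set up in each tissue. Antagonist was added 2 min before ANGII, with EC50 reproducibility checked before and after. pA2 is the −log antagonist concentration that cuts the ED50 ANGII response to that of an ED50/2 dose, as the mean of ≥3 tissues.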

Assay [2] deals with Angiotensin II receptor (Rattus norvegicus) (UniProt P29089+P25095+P35351). In words: Agonist activity at Angiotensin II receptor. The assay is classed as functional. The method in brief:
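Uteri from female virgin Sprague–Dawley rats (150–200 g) given 25 μg diethylstilbestrol im 24 h before sacrifice. Horns were cleaned and bathed in DeJalons solution. Contractions were recorded with noncumulative dosing, with washout at peak response and 10 min rest between challenges. Activity is relative to human ANGII as standard, as the mean of at least three tissues.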

Sequence of Angiotensin II receptor (Rattus norvegicus) (P35351 whole entry, looked up, one chain of several): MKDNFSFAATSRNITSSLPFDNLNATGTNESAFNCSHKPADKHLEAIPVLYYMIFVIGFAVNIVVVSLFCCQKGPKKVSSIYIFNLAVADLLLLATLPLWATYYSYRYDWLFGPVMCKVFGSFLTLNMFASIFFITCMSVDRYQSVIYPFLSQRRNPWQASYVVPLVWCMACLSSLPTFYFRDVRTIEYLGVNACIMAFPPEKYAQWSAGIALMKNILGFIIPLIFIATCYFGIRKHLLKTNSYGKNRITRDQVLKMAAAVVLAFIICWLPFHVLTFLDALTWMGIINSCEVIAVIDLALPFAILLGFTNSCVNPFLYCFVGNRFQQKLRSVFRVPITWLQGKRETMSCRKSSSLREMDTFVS

Consider `CC[C@H](C)[C@H](NC(=O)[C@H](Cc1ccc(O)cc1)NC(=O)[C@@H](NC(=O)[C@H](CCCN=C(N)N)NC(=O)[C@@H](N)CC(=O)O)C(C)C)C(=O)N[C@@H](Cc1c[nH]cn1)C(=O)N1CCC[C@H]1C(=O)N[C@@H](CCOC)C(=O)O`, for which the pA2 (commonly a measure of antagonist potency on a negative log scale) in assay [1] was determined as 7.5. Further, the Agonist activity in assay [2] is less than 0.1%.
Regarding `CC[C@H](C)[C@H](NC(=O)[C@H](Cc1ccc(O)cc1)NC(=O)[C@@H](NC(=O)[C@@H](N)CCCN=C(N)N)C(C)C)C(=O)N[C@@H](Cc1c[nH]cn1)C(=O)N1CCC[C@H]1C(=O)N[C@@H](CCOC)C(=O)O`, the pA2 in assay [1] was less than 6. The molecule also registered an Agonist activity in assay [2] of less than 0.1%.
`CC[C@H](C)[C@H](NC(=O)[C@H](CCCO)NC(=O)[C@@H](NC(=O)[C@H](CCCN=C(N)N)NC(=O)C(C)(C)N)C(C)C)C(=O)N[C@@H](Cc1c[nH]cn1)C(=O)N1CCC[C@H]1C(=O)N[C@@H](Cc1ccccc1)C(=O)O` (H-[Aib]RV[Nva(5-OH)]IHPF-OH) displayed a pA2 in assay [1] of less than 6.
`CC[C@H](C)[C@H](NC(=O)[C@@H]1CCCN1C(=O)[C@H](Cc1c[nH]cn1)NC(=O)[C@@H](NC(=O)[C@H](CCCO)NC(=O)[C@@H](NC(=O)[C@H](CCCN=C(N)N)NC(=O)C(C)(C)N)C(C)C)[C@@H](C)CC)C(=O)O` (H-[Aib]RV[Nva(5-OH)]IHPI-OH): the pA2 in assay [1] was found to be 6.2.
For the molecule `CC[C@H](C)[C@H](NC(=O)[C@H](CCCO)NC(=O)[C@@H](NC(=O)[C@H](CCCN=C(N)N)NC(=O)CNC)C(C)C)C(=O)N[C@@H](Cc1c[nH]cn1)C(=O)N1CCC[C@H]1C(=O)N[C@@H](Cc1ccccc1)C(=O)O` (H-[Sar]RV[Nva(5-OH)]IHPF-OH), in assay [1], the pA2 was less than 6.
Turning to `CC[C@H](C)[C@H](NC(=O)[C@@H]1CCCN1C(=O)[C@H](Cc1c[nH]cn1)NC(=O)[C@@H](NC(=O)[C@H](CCCO)NC(=O)[C@@H](NC(=O)[C@H](CCCN=C(N)N)NC(=O)CNC)C(C)C)[C@@H](C)CC)C(=O)O` (H-[Sar]RV[Nva(5-OH)]IHPI-OH), in assay [1], the pA2 was less than 5.
On the same count and under the same terms, in the case of `CC[C@H](C)[C@H](NC(=O)C(Cc1ccc(C(=O)O)cc1)NC(=O)[C@@H](NC(=O)[C@H](CCCN=C(N)N)NC(=O)CNC)C(C)C)C(=O)N[C@@H](Cc1c[nH]cn1)C(=O)N1CCC[C@H]1C(=O)N[C@@H](Cc1ccccc1)C(=O)O` (mixture of isomers) it was less than 5; in that of `CC[C@H](C)[C@H](NC(=O)C(Cc1ccc(C(F)(F)F)cc1)NC(=O)[C@@H](NC(=O)[C@H](CCCN=C(N)N)NC(=O)CNC)C(C)C)C(=O)N[C@@H](Cc1c[nH]cn1)C(=O)N1CCC[C@H]1C(=O)N[C@@H](Cc1ccccc1)C(=O)O` (mixture of isomers), less than 5.
`CC[C@H](C)[C@H](NC(=O)[C@H](Cc1ccc(O)cc1)NC(=O)[C@@H](NC(=O)[C@H](CCCN=C(N)N)NC(=O)CNC)C(C)C)C(=O)N[C@@H](Cc1c[nH]cn1)C(=O)N1CCC[C@H]1C(=O)N[C@@H](CCOC)C(=O)O` (stereo in doubt; form 1) yielded a pA2 in assay [1] of 7.6. The same molecule had an Agonist activity in assay [2] of less than 0.1%.
